Legend:
Assay type in all cases: functional
Mythimna separata [1] = experiment: Insecticidal activity against fourth-instar larval stage of Mythimna separata (Oriental armyworm) in compound pretreated Zea mays L. Tangyu 10 leaves assessed as mortality at 20 mg/l at 25 +/-1 degC after 2 days
Procedure, shortened: (§1)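 Greenhouse-reared fourth-instar oriental armyworm larvae. Corn (Tangyu 10) leaves laid on moist filter paper in Petri dishes, sprayed with test solution (200 mg/L solution diluted in distilled water), then air-dried. Ten larvae per dish. Held at 25 ± 1 °C; mortality scored dead/alive 2 days post-treatment. Triplicate treatments, Abbott-corrected, 0–100 scale.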

Mythimna separata [2] = experiment: Insecticidal activity against fourth-instar larval stage of Mythimna separata (Oriental armyworm) in compound pretreated Zea mays L. Tangyu 10 leaves assessed as mortality at 50 mg/l at 25 +/-1 degC after 2 days; procedure, shortened: as §1
Mythimna separata [3] = experiment: Insecticidal activity against fourth-instar larval stage of Mythimna separata (Oriental armyworm) in compound pretreated Zea mays L. Tangyu 10 leaves assessed as mortality at 100 mg/l at 25 +/-1 degC after 2 days; procedure, shortened: as §1
Mythimna separata [4] = experiment: Insecticidal activity against fourth-instar larval stage of Mythimna separata (Oriental armyworm) in compound pretreated Zea mays L. Tangyu 10 leaves assessed as mortality at 200 mg/l at 25 +/-1 degC after 2 days; procedure, shortened: as §1
Mythimna separata [5] = experiment: Insecticidal activity against fourth-instar larval stage of Mythimna separata (Oriental armyworm) in compound pretreated Zea mays L. Tangyu 10 leaves assessed as mortality at 10 mg/l at 25 +/-1 degC after 2 days; procedure, shortened: as §1
Plutella xylostella [6] = experiment: Insecticidal activity against second-instar larval stage of Plutella xylostella (diamondback moth) in cabbage leaves assessed as mortality at 1 mg/l at 25 +/-1 degC treated for 3 secs before larva infestation measured after 2 days by leaf-dip method; settings: 48 h
Procedure, shortened: (§2)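 Greenhouse-reared diamondback moth larvae tested by leaf-dip method at 25 ± 1 °C. Test solution made at 200 mg/L, then diluted with distilled water to working concentrations. Mortality scored dead/alive, corrected with Abbott's formula and expressed on a 0–100 scale.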

Plutella xylostella [7] = experiment: Insecticidal activity against second-instar larval stage of Plutella xylostella (diamondback moth) in cabbage leaves assessed as mortality at 2.5 mg/l at 25 +/-1 degC treated for 3 secs before larva infestation measured after 2 days by leaf-dip method; settings: 48 h; procedure, shortened: as §2
Plutella xylostella [8] = experiment: Insecticidal activity against second-instar larval stage of Plutella xylostella (diamondback moth) in cabbage leaves assessed as mortality at 5 mg/l at 25 +/-1 degC treated for 3 secs before larva infestation measured after 2 days by leaf-dip method; settings: 48 h; procedure, shortened: as §2
Plutella xylostella [9] = experiment: Insecticidal activity against second-instar larval stage of Plutella xylostella (diamondback moth) in cabbage leaves assessed as mortality at 10 mg/l at 25 +/-1 degC treated for 3 secs before larva infestation measured after 2 days by leaf-dip method; settings: 48 h; procedure, shortened: as §2
Plutella xylostella [10] = experiment: Insecticidal activity against second-instar larval stage of Plutella xylostella (diamondback moth) in cabbage leaves assessed as mortality at 20 mg/l at 25 +/-1 degC treated for 3 secs before larva infestation measured after 2 days by leaf-dip method; settings: 48 h; procedure, shortened: as §2

| SMILES | mortality at 20 µg/mL (Mythimna separata [1]) [%] | mortality at 50 µg/mL (Mythimna separata [2]) [%] | mortality at 100 µg/mL (Mythimna separata [3]) [%] | mortality at 200 µg/mL (Mythimna separata [4]) [%] | further results |
| --- | --- | --- | --- | --- | --- |
| CNC(=O)c1cc(Cl)cc(C)c1NC(=O)c1cc(COS(=O)(=O)c2ccc(C)cc2)nn1-c1ncccc1Cl | 80 | 100 | 100 | 100 | – |
| CCCNC(=O)c1cccc(C)c1NC(=O)c1cc(COC(C)=O)nn1-c1ncccc1Cl | 40 | 100 | 100 | 100 | – |
| CNC(=O)c1cc(Cl)cc(C)c1NC(=O)c1cc(COC(=O)CCCCl)nn1-c1ncccc1Cl | 60 | 100 | 100 | 100 | – |
| CNC(=O)c1cc(Cl)cc(C)c1NC(=O)c1cc(C(=O)NC(C)(C)C)nn1-c1ncccc1Cl | 40 | 100 | 100 | 100 | – |
| CCOC(=O)c1cc(C(=O)Nc2c(C)cc(Cl)cc2C(=O)NC(C)C)n(-c2ncccc2Cl)n1 | – | – | – | 70 | – |
| CC(=O)OCc1cc(C(=O)Nc2c(C)cc(Cl)cc2C(=O)NC(C)C)n(-c2ncccc2Cl)n1 | 100 | 100 | 100 | 100 | mortality at 10 µg/mL (Mythimna separata [5]): 20%; mortality at 1 µg/mL (Plutella xylostella [6]): 0%; mortality at 2.5 µg/mL (Plutella xylostella [7]): 60%; mortality at 5 µg/mL (Plutella xylostella [8]): 95%; mortality at 10 µg/mL (Plutella xylostella [9]): 100%; mortality at 20 µg/mL (Plutella xylostella [10]): 100% |
| CCCCNC(=O)c1cc(C(=O)Nc2c(C)cc(Cl)cc2C(=O)NC)n(-c2ncccc2Cl)n1 | 20 | 100 | 100 | 100 | – |
| CNC(=O)c1cccc(C)c1NC(=O)c1cc(COC(C)=O)nn1-c1ncccc1Cl | – | – | 60 | 100 | – |
| CNC(=O)c1cc(Cl)cc(C)c1NC(=O)c1cc(C(=O)OC(C)C)nn1-c1ncccc1Cl | – | – | – | 80 | – |
| CCOC(=O)c1cc(C(=O)Nc2c(C)cc(Cl)cc2C(=O)NC2CC2)n(-c2ncccc2Cl)n1 | – | 80 | 100 | 100 | – |
| CC(=O)OCc1cc(C(=O)Nc2c(C)cc(Cl)cc2C(=O)NCc2ccccc2)n(-c2ncccc2Cl)n1 | 40 | 100 | 100 | 100 | – |
| CNC(=O)c1cc(Cl)cc(C)c1NC(=O)c1cc(C(=O)NC(C)C)nn1-c1ncccc1Cl | 60 | 100 | 100 | 100 | – |
| CNC(=O)c1cc(Cl)cc(C)c1NC(=O)c1cc(C=O)nn1-c1ncccc1Cl | – | – | 40 | 100 | – |
| CNC(=O)c1cc(Cl)cc(C)c1NC(=O)c1cc(CN)nn1-c1ncccc1Cl | – | – | – | 20 | – |
| CNC(=O)c1cc(Cl)cc(C)c1NC(=O)c1cc(CNC(C)=O)nn1-c1ncccc1Cl | 0 | 100 | 100 | 100 | – |
| CNC(=O)c1cc(Cl)cc(C)c1NC(=O)c1cc(COC(=O)C(F)(F)F)nn1-c1ncccc1Cl | 20 | 100 | 100 | 100 | – |
| CNC(=O)c1cc(Cl)cc(C)c1NC(=O)c1cc(C(=O)NCc2ccccc2)nn1-c1ncccc1Cl | 20 | 100 | 100 | 100 | – |
| CC(=O)OCc1cc(C(=O)Nc2c(C)cccc2C(=O)NC2CC2)n(-c2ncccc2Cl)n1 | 40 | 100 | 100 | 100 | – |
| CNC(=O)c1cc(C(=O)Nc2c(C)cc(Cl)cc2C(=O)NCc2ccccc2)n(-c2ncccc2Cl)n1 | – | – | 60 | 100 | – |
| CNC(=O)c1cc(Cl)cc(C)c1NC(=O)c1cc(C(=O)NC2CCCCC2)nn1-c1ncccc1Cl | – | – | – | 0 | – |
| CCOC(=O)c1cc(C(=O)Nc2c(C)cccc2C(=O)NC(C)C)n(-c2ncccc2Cl)n1 | – | 60 | 100 | 100 | – |
| CNC(=O)c1cc(Cl)cc(C)c1NC(=O)c1cc(C(=O)Nc2ccccc2)nn1-c1ncccc1Cl | 0 | 100 | 100 | 100 | – |

| SMILES | mortality at 20 µg/mL (Mythimna separata [1]) [%] | mortality at 50 µg/mL (Mythimna separata [2]) [%] | mortality at 100 µg/mL (Mythimna separata [3]) [%] | mortality at 200 µg/mL (Mythimna separata [4]) [%] | further results |
| --- | --- | --- | --- | --- | --- |
| CNC(=O)c1cc(Cl)cc(C)c1NC(=O)c1cc(CNC(=O)c2ccccc2)nn1-c1ncccc1Cl | – | – | – | 20 | – |
| CNC(=O)c1cc(C(=O)Nc2c(C)cc(Cl)cc2C(=O)NC2CC2)n(-c2ncccc2Cl)n1 | 100 | 100 | 100 | 100 | mortality at 10 µg/mL (Mythimna separata [5]): 20%; mortality at 10 µg/mL (Plutella xylostella [9]): 0%; mortality at 20 µg/mL (Plutella xylostella [10]): 50% |
| CCOC(=O)c1cc(C(=O)Nc2c(C)cc(Cl)cc2C(=O)NOC)n(-c2ncccc2Cl)n1 | – | – | – | 50 | – |
| CNC(=O)c1cc(Cl)cc(C)c1NC(=O)c1cc(CO)nn1-c1ncccc1Cl | 60 | 100 | 100 | 100 | – |
| CNC(=O)c1cc(Cl)cc(C)c1NC(=O)c1cc(COC(C)=O)nn1-c1ncccc1Cl | 100 | 100 | 100 | 100 | mortality at 10 µg/mL (Mythimna separata [5]): 0%; mortality at 1 µg/mL (Plutella xylostella [6]): 0%; mortality at 2.5 µg/mL (Plutella xylostella [7]): 45%; mortality at 5 µg/mL (Plutella xylostella [8]): 70%; mortality at 10 µg/mL (Plutella xylostella [9]): 90%; mortality at 20 µg/mL (Plutella xylostella [10]): 100% |
| CCOC(=O)c1cc(C(=O)Nc2c(C)cc(Cl)cc2C(=O)NC(C)(C)C)n(-c2ncccc2Cl)n1 | – | 70 | 100 | 100 | – |
| CCCCNC(=O)c1cc(Cl)cc(C)c1NC(=O)c1cc(C(=O)NC)nn1-c1ncccc1Cl | – | – | 20 | 100 | – |
| CNC(=O)c1cc(Cl)cc(C)c1NC(=O)c1cc(COC(=O)c2ccccc2)nn1-c1ncccc1Cl | 40 | 100 | 100 | 100 | – |
| CNC(=O)c1cc(C(=O)Nc2c(C)cc(Cl)cc2C(=O)NC)n(-c2ncccc2Cl)n1 | – | – | 60 | 100 | – |
| CCOC(=O)c1cc(C(=O)Nc2c(C)cc(Cl)cc2C(=O)NC)n(-c2ncccc2Cl)n1 | – | – | – | 80 | – |
| CCCNC(=O)c1cccc(C)c1NC(=O)c1cc(C(=O)OCC)nn1-c1ncccc1Cl | – | 60 | 100 | 100 | – |
| CNC(=O)c1cc(Cl)cc(C)c1NC(=O)c1cc(C(=O)OCc2ccccc2)nn1-c1ncccc1Cl | – | – | 40 | 100 | – |
| CCOC(=O)c1cc(C(=O)Nc2c(C)cc(Cl)cc2C(=O)NCc2ccccc2)n(-c2ncccc2Cl)n1 | – | – | – | 20 | – |
| CNC(=O)c1cc(Cl)cc(C)c1NC(=O)c1cc(COS(C)(=O)=O)nn1-c1ncccc1Cl | 40 | 100 | 100 | 100 | – |
| CNC(=O)c1cc(Cl)cc(C)c1NC(=O)c1cc(COC(=O)COC(C)=O)nn1-c1ncccc1Cl | 40 | 100 | 100 | 100 | – |
| CC(=O)OCc1cc(C(=O)Nc2c(C)cccc2C(=O)NC(C)C)n(-c2ncccc2Cl)n1 | 100 | 100 | 100 | 100 | mortality at 10 µg/mL (Mythimna separata [5]): 0%; mortality at 5 µg/mL (Plutella xylostella [8]): 0%; mortality at 10 µg/mL (Plutella xylostella [9]): 60%; mortality at 20 µg/mL (Plutella xylostella [10]): 100% |
| CNC(=O)c1cc(C(=O)Nc2c(C)cc(Cl)cc2C(=O)NC(C)C)n(-c2ncccc2Cl)n1 | – | – | 60 | 100 | – |
| CCCCOC(=O)c1cc(C(=O)Nc2c(C)cc(Cl)cc2C(=O)NC)n(-c2ncccc2Cl)n1 | – | – | – | 80 | – |
| CNC(=O)c1cc(C(=O)Nc2c(C)cc(Cl)cc2C(=O)NOC)n(-c2ncccc2Cl)n1 | – | – | – | 0 | – |
| CONC(=O)c1cc(Cl)cc(C)c1NC(=O)c1cc(COC(C)=O)nn1-c1ncccc1Cl | – | – | 0 | 100 | – |
| CNC(=O)c1cc(Cl)cc(C)c1NC(=O)c1cc(CNS(C)(=O)=O)nn1-c1ncccc1Cl | – | – | 60 | 100 | – |
| CNC(=O)c1cc(Cl)cc(C)c1NC(=O)c1cc(C(=O)OC2CCCCC2)nn1-c1ncccc1Cl | – | – | 40 | 100 | – |

Source: ChEMBL document CHEMBL3045285, “Synthesis and insecticidal activities of novel anthranilic diamides containing modified N-pyridylpyrazoles” (2010)
